BindingDB's records for doi:10.1128/AAC.00443-09 (University of Medicine and Dentistry of New Jersey, 2009)

Assays:
[1] = target: 1,3-beta-glucan synthase (Candida glabrata, UniProt F5BCZ9, W1375L); test: Inhibition of Candida glabrata isolate 5416 1,3-beta-D-glucan synthase wild type Fks1p/Fks2p W1375L mutant
How it was run: (§1)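 Cells grown in YPD broth at 35°C with vigorous shaking to early stationary phase. Membrane protein extracted and glucan synthase partially purified by product entrapment. Filtration polymerization assay measured [3H]glucose incorporation into product, started by adding enzyme. Echinocandin serial dilutions spanned 0.01–10,000 ng/ml, with 1% DMSO controls for anidulafungin. IC50 from variable-slope sigmoidal fit.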

[2] = target: 1,3-beta-glucan synthase (Candida glabrata, UniProt E2GKZ4, S629P); test: Inhibition of Candida glabrata isolate 5847 1,3-beta-D-glucan synthase Fks1p S629P mutant/wild type Fks2p; how it was run: as §1
[3] = target: 1,3-beta-glucan synthase (Candida glabrata, UniProt F5BCZ9, F659S); test: Inhibition of Candida glabrata isolate 41026 1,3-beta-D-glucan synthase wild type Fks1p/Fks2p F659S mutant; how it was run: as §1
[4] = target: 1,3-beta-glucan synthase (Candida glabrata, UniProt F5BCZ9, D666E); test: Inhibition of Candida glabrata isolate 42031 1,3-beta-D-glucan synthase wild type Fks1p/Fks2p D666E mutant; how it was run: as §1
[5] = target: 1,3-beta-glucan synthase (Candida glabrata, UniProt F5BCZ9, P667T); test: Inhibition of Candida glabrata isolate 51916 1,3-beta-D-glucan synthase wild type Fks1p/Fks2p P667T mutant; how it was run: as §1
[6] = target: 1,3-beta-glucan synthase (Candida glabrata, UniProt E2GKZ4, D632E); test: Inhibition of Candida glabrata isolate 3169 1,3-beta-D-glucan synthase Fks1p D632E mutant/wild type Fks2p; how it was run: as §1
[7] = target: 1,3-beta-glucan synthase (Candida glabrata, UniProt F5BCZ9, D666G); test: Inhibition of Candida glabrata isolate 41400 1,3-beta-D-glucan synthase wild type Fks1p/Fks2p D666G mutant; how it was run: as §1
[8] = target: 1,3-beta-glucan synthase (Candida glabrata, UniProt F5BCZ9, S663P); test: Inhibition of Candida glabrata isolate 3830 1,3-beta-D-glucan synthase wild type Fks1p/Fks2p S663P mutant; how it was run: as §1
[9] = target: 1,3-beta-glucan synthase (Candida glabrata, UniProt F5BCZ9, F659V); test: Inhibition of Candida glabrata isolate 234 1,3-beta-D-glucan synthase wild type Fks1p/Fks2p F659V mutant; how it was run: as §1
1,3-beta-glucan synthase (Candida glabrata, UniProt F5BCZ9, F659V), sequence (F5BCZ9 entry or part of it F659V): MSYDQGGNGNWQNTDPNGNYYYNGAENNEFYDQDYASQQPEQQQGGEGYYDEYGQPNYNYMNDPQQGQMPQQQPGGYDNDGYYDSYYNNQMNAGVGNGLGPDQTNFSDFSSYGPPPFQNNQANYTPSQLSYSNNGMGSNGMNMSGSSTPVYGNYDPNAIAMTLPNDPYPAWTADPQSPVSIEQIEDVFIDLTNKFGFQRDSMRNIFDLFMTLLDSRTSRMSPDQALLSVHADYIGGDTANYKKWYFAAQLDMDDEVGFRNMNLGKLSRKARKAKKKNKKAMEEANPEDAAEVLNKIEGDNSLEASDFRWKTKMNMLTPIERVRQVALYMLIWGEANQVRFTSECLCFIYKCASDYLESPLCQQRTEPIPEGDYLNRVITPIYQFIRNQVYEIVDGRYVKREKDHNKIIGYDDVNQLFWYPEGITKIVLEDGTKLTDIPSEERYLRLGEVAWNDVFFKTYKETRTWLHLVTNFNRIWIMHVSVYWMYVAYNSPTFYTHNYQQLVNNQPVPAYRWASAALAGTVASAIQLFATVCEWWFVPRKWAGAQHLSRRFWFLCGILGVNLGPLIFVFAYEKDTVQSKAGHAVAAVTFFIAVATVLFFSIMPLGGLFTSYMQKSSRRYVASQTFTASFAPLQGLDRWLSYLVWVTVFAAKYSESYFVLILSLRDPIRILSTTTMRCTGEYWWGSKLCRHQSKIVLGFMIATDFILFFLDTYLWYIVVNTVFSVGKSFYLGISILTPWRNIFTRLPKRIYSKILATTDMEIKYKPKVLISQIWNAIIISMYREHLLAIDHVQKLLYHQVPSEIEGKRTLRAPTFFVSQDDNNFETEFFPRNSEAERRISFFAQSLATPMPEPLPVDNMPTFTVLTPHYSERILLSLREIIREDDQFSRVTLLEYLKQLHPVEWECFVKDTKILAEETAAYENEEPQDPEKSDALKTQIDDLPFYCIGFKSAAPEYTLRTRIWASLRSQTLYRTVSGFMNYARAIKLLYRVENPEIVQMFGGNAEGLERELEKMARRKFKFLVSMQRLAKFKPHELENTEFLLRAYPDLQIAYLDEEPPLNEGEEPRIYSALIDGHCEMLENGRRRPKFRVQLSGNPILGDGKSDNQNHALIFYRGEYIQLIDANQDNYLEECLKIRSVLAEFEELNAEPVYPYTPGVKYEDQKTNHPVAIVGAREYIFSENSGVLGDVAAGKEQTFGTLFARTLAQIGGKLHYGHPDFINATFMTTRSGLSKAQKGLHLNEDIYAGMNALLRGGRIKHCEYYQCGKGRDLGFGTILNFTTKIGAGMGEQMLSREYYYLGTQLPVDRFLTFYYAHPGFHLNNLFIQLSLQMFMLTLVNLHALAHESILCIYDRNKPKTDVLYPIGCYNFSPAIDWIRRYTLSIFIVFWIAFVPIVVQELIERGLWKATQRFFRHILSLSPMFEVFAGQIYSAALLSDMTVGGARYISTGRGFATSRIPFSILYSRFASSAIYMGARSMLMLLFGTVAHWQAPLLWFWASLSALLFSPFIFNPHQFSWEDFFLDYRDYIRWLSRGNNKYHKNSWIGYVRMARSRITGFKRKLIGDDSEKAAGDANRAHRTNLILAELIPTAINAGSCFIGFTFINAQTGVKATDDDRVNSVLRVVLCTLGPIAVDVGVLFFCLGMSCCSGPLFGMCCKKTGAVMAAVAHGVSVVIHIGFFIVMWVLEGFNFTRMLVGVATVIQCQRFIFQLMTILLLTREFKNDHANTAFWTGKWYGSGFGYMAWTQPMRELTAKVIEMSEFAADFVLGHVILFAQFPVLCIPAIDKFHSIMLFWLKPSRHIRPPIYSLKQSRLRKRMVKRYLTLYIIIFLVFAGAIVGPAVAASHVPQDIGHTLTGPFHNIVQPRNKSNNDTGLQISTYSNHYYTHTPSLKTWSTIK

1,3-beta-glucan synthase (Candida glabrata, UniProt F5BCZ9, W1375L), sequence (F5BCZ9 entry or part of it W1375L): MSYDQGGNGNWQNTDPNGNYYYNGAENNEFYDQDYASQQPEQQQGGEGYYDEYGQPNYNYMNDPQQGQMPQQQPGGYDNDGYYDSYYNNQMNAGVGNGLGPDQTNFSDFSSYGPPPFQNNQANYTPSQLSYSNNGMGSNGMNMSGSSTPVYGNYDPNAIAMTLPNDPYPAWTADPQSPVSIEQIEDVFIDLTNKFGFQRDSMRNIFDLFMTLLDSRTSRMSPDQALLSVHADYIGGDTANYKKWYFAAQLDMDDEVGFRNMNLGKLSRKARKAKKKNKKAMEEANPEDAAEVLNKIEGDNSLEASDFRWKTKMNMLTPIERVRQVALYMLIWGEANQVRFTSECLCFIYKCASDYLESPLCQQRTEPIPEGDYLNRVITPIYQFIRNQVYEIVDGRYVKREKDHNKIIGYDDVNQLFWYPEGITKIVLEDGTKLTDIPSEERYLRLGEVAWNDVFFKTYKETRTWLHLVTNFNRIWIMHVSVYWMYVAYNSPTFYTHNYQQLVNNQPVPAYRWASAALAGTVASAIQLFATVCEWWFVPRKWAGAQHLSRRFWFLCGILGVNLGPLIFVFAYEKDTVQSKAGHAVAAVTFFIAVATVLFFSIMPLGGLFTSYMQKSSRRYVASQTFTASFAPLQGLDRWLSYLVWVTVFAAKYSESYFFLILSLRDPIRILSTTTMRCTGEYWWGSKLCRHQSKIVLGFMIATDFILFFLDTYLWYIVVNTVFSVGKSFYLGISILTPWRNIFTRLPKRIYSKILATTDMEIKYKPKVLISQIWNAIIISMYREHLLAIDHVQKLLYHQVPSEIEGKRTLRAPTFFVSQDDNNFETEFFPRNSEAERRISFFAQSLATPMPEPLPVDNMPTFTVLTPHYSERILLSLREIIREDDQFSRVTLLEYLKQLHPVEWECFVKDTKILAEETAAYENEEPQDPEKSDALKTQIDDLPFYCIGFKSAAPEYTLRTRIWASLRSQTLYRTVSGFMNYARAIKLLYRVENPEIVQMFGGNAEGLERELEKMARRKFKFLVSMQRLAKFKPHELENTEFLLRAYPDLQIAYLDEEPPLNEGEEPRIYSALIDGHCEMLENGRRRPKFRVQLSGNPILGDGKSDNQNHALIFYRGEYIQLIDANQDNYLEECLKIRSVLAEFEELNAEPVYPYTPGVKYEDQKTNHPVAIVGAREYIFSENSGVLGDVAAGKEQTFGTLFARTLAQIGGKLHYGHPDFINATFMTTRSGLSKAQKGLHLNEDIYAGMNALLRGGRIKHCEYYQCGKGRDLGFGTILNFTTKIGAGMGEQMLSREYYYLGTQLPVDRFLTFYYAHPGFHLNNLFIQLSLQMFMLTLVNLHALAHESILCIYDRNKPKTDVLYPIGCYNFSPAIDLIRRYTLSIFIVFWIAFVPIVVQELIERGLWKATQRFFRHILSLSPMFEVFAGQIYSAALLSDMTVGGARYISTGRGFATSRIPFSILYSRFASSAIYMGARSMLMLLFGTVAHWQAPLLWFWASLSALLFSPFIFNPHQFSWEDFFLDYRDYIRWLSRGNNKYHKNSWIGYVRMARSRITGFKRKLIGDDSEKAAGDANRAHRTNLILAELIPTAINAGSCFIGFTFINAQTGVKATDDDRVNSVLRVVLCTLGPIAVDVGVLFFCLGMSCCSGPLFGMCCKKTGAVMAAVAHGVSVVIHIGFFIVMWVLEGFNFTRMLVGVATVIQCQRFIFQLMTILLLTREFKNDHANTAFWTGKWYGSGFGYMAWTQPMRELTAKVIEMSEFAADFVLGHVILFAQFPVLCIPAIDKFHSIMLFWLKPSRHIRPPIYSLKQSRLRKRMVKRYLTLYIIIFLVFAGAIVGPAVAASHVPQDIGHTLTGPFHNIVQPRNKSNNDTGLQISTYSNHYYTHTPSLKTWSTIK

CCC(C)CC(C)CCCCCCCCC(=O)N[C@H]1C[C@@H](O)[C@@H](NCCN)NC(=O)[C@@H]2[C@@H](O)CCN2C(=O)[C@H]([C@H](O)CCN)NC(=O)[C@H]([C@H](O)[C@@H](O)c2ccc(O)cc2)NC(=O)[C@@H]2C[C@@H](O)CN2C(=O)[C@H]([C@@H](C)O)NC1=O (some centres undefined) [CHEBI:474180]
IC50 [1]: 608 nM | IC50 [2]: 4990 nM | IC50 [3]: 1060 nM | IC50 [4]: 258 nM | IC50 [5]: 166 nM | IC50 [6]: 845 nM | IC50 [7]: 507 nM | IC50 [8]: 5120 nM | IC50 [9]: 115 nM
